Assay outcomes (PubChem)
This is a sample that favours compounds with a hit; in the whole collection about 1.7% have one here.
TbMetRS inhib – T. brucei MetRS inhibitors, primary screen, biochemical, luminescence. inhibition, % at 11.9 µM. AID 624268, 2012. purified T. brucei MetRS, ATP depletion, Kinase-Glo luminescence. 0.4% of 360,000 active;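 active means inhibition above a per-plate cutoff of the control wells' mean inhibition plus 3 SD, cut at about 5.5% in these data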
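technique = Kinase-Glo luminescence, ATP depletion format | system = purified MetRS (methionyl-tRNA synthetase) enzyme from Trypanosoma brucei | timing = 15 min preincubation, 2 h reaction, all 25 °C | evaluation = percent inhibition versus plate control medians | dosing = single dose, 11.9 µM final nominal, 0.9% final DMSO | also added = substrates ATP, L-methionine and bulk Escherichia coli tRNA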
CSN inh – inhibitors of CSN-mediated cullin deneddylation, primary screen, biochemical, fluorescence polarization, uHTS. inhibition, % at 12.5 µM. Purified CSN, SCF-Nedd8-OG deneddylation. AID 651999, 2013. 0.38% of 360,000 active;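 active means pattern-corrected inhibition above about 35%, with an unprinted fluorescence ratio check between 0.5 and 1.5, limit read from the data, passing the limit was not always enough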
Target sequence (Q92905 whole entry, looked up, one chain of several): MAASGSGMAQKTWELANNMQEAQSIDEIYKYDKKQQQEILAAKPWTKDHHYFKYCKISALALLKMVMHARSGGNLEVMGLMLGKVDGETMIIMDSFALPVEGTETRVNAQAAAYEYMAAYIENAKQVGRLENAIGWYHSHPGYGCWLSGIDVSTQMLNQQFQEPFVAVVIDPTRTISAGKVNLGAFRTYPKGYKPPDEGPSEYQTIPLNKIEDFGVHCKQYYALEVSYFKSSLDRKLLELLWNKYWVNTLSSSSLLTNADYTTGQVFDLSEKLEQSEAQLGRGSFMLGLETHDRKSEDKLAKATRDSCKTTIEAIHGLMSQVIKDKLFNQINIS
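Test system: purified human Csn5 enzyme expressed in HEK293T cells. Amount: 0.24 nM enzyme. Reagent: SCFSkp2-Nedd8OG substrate at 10 nM final. Schedule: 90 min incubation of compound, enzyme and substrate at room temperature. Detection: fluorescence polarization. Read-out: % inhibition of substrate cleavage by Csn5.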
IDE cell inh – human IDE inhibitors in live cells, primary screen, fluorescence polarization, HEK cells, FAbetaB substrate; FAbetaB cleavage; inhibition, % at 5.59 µM; 0.41% of 320,000 active; AID 434962, 2010;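 active means percent inhibition above the average of all tested compounds plus 3 SD, set per screening campaign, cut at about 16% in these data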;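 further: IDE supplied by intact live HEK cells; FP after avidin binding of uncleaved biotin substrate so inhibition keeps polarization high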
HNF4A DNA FP – change in binding of human HNF4A to DNA, primary screen, biochemical, fluorescence polarization, FITC-DNA; Hepatocyte nuclear factor 4-alpha (Homo sapiens), P41235; 1 h; activity change, % at 10 µM; 0.3% of 360,000 active; AID 1224865, 2016; in the data active means activity change above about 30%, passing the limit was not always enough
TPT1 inhibitor – Candida albicans TPT1 enzyme inhibitors, primary screen, biochemical, fluorescence polarization | tRNA 2'-phosphotransferase TPT1 (Candida albicans SC5314) | recombinant caTPT1, FP RNA substrate dephosphorylation | inhibition, % at 5 µM | 0.81% of 300,000 active | AID 1962, 2009;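 active means inhibition above the mean of all tested compounds plus 3 SD, set per screening campaign, cut at about 24% in these data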
IDE cell activ – human IDE activators in live cells, primary screen, fluorescence polarization, HEK cells, FAbeta-B substrate; Insulin-degrading enzyme (Homo sapiens), P14735; FAbeta-B cleavage; 0% vehicle, 100% cell-free pure enzyme wells; activation, % at 5.96 µM; 0.073% of 340,000 active;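 active means activation above the mean of all tested compounds plus 3 SD, set per screening campaign, cut at about 17% in these data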
A number is an active result; 0 = inactive; - = no result shown.

SMILES | TbMetRS inhib | CSN inh | IDE cell inh | HNF4A DNA FP | TPT1 inhibitor | IDE cell activ
CC(C)(C)c1ccc(Oc2ccc(N)cn2)cc1 | 0 | 0 | 0 | 64 | 0 | -
CCc1nnc(NC(=O)CN2CCCC(C)C2)s1 (stereo not given) | 0 | 0 | 0 | 0 | 0 | 0
O=C(CSC1=NNC(c2ccccn2)S1)Nc1ccccc1 (stereo not given) | 0 | 0 | 25 | 0 | 0 | 0
Cc1ccc(O)c(C(=O)c2cc(C#N)c(=O)n(-c3c(C)n(C)n(-c4ccccc4)c3=O)c2)c1 | 0 | 0 | 0 | 0 | 0 | 0
O=C(CNC(=O)c1ccc(Br)cc1)NCC(=O)OCC(=O)c1ccc([N+](=O)[O-])cc1 | 0 | 0 | 17 | 0 | 0 | 0
Cc1c(NC(=O)C2CCCN2S(=O)(=O)c2ccccc2)c(=O)n(-c2ccccc2)n1C (stereo not given) | 0 | 57 | 0 | 0 | 0 | 0
O=C(/C=C/c1ccc(Br)cc1)NC(=S)Nc1ccc(S(=O)(=O)Nc2nccs2)cc1 | 0 | 75 | 0 | 0 | 0 | 0
COc1cccc(-c2c(C#N)c(N)nc3c2c(=O)nc2sccn23)c1 | - | - | 0 | - | 0 | -
COc1cc(C2C(C#N)=C(N)Oc3cc(C)oc(=O)c32)cc2c1OCO2 (stereo not given) | 0 | 0 | 0 | 0 | 0 | 0
COc1cccc2c1C(=O)c1c(O)c3c(c(O)c1C2=O)C[C@@](O)(C(C)=O)C[C@@H]3O[C@H]1C[C@H](N)[C@H](O)[C@H](C)O1 | 0 | 0 | - | 0 | - | 19
Cc1c(C(=O)NCCNc2ncc(C(F)(F)F)cc2Cl)cccc1[N+](=O)[O-] | 0 | 0 | 0 | 0 | 0 | 0
CCCOC(=O)c1cc(-c2ccc(/C=C3/C(=O)N(C)C(=O)C(C#N)=C3C)o2)ccc1Cl | 0 | 0 | 0 | 0 | 24 | 0
NS(=O)(=O)c1ccc2nc(NC(=O)Nc3ccc(F)cc3)sc2c1 | 0 | 0 | 0 | 43 | 0 | 0
Nn1c(SCC(=O)Nc2c(F)cc(F)cc2Br)nnc1C1CCCCC1 | 0 | 108 | 0 | 0 | 0 | 0
Nc1nnc(CC(=O)N/N=C/c2ccc(-c3cccc(C(=O)O)c3)o2)s1 | 0 | 0 | 0 | 0 | 0 | 0
CC(C)NC(=S)N/N=C/c1sc(N2CCCCC2)nc1-c1cccs1 | 0 | 0 | 0 | 41 | 0 | 0
Cc1ccc(C(=O)N=c2sccn2C)cc1S(=O)(=O)N1CCOCC1 | 0 | 0 | 0 | 37 | 0 | 0
CC(O)CCC(=O)NNC1=CC(=O)CC(C)(C)C1 (stereo not given) | - | - | 0 | - | 0 | -
Cc1ccc(S(=O)(=O)Nc2ccc(O)c3ccccc23)c(C)c1 | 0 | 0 | - | 0 | - | 0
CCNC(COC(=O)c1ccc([N+](=O)[O-])cc1)C1CCCCC1 (stereo not given) | 0 | 0 | - | 0 | - | 0
O=C(COC(=O)CCNS(=O)(=O)c1ccc(Cl)cc1)Nc1ccccc1OC(F)F | 0 | 0 | - | 40 | - | 0
Cc1nn(CC(=O)Nc2nnc(C(C)C)s2)c(=O)c2ccccc12 | 0 | 0 | 0 | 0 | 0 | 0
COc1ccccc1-c1nnc(SCC(=O)c2c(N)n(C3CC3)c(=O)[nH]c2=O)o1 | 0 | 0 | 0 | 0 | - | 0
CCc1cc(=O)oc2cc(OCC(=O)N3CCC(C(N)=O)CC3)ccc12 | 0 | 0 | 0 | 0 | 0 | 0
CCOC(=O)C1=C(c2ccccc2)N=c2s/c(=C\c3ccco3)c(=O)n2C1c1cccs1 (stereo not given) | 0 | 38 | 0 | 0 | 0 | 0
SMILES | TbMetRS inhib | CSN inh | IDE cell inh | HNF4A DNA FP | TPT1 inhibitor | IDE cell activ
O=C(NN1C(=O)/C(=C/c2cccs2)SC1=S)c1cccnc1 | 0 | 0 | 0 | 0 | 0 | -
CCOc1ccc(N(CC(=O)N2CCC(Cc3ccccc3)CC2)S(C)(=O)=O)cc1 | 0 | 0 | 0 | 0 | 0 | 0
Cn1cc([N+](=O)[O-])c(C(=O)Nc2cc(Oc3cccnc3)cc([N+](=O)[O-])c2)n1 | - | - | 0 | - | 0 | -
Nc1c(C(=O)CSc2nc3ccccc3o2)c(=O)[nH]c(=O)n1C1CC1 | 0 | 0 | 0 | 0 | - | 27
O=C1CCCCC1Sc1nnc(Nc2ccccc2)s1 (stereo not given) | 0 | 45 | 0 | 0 | 0 | 0
Cc1ccc(C(=O)NC(=S)NNC(=O)COc2ccccc2C)cc1 | 0 | 0 | 0 | 27 | 0 | 0
C=CCNc1nc(NCc2ccc(N(C)C)cc2)c2sc(-c3ccccc3)cc2n1 | 0 | 49 | - | 0 | - | -
C=CCn1c(O)c(C2=c3ccccc3=NC2=O)sc1=Nc1ccc(O)cc1 | 0 | 0 | 0 | 0 | 0 | 19
O=C(O)CSc1nnc2c(n1)[nH]c1ccccc12 | 0 | 0 | 0 | 0 | 0 | 0
Cc1c(C)n2c(SCC(=O)NCc3ccc4c(c3)OCO4)nnc2[nH]c1=O | 0 | 52 | 0 | 0 | 0 | 0
O=C(c1ccco1)N1CCN(c2ncnc3c2[nH]c2ccc(Cl)cc23)CC1 | - | - | 67 | - | 0 | -
CCOC(=O)COc1nc(-c2ccco2)cc(-c2ccco2)c1C#N | 0 | 0 | 0 | 0 | 0 | -
CCN1CCN(C2=CC3=CC(=C(C#N)C#N)CCC3CC2)CC1 (stereo not given) | 0 | 0 | - | 0 | - | 35
COc1ccc(/C=C(/C(=O)c2ccc(Cl)cc2Cl)n2cncn2)cc1 | 0 | 0 | 0 | 0 | 0 | 0
Cc1ccc(C(=O)CSc2nc(N)cc(=O)[nH]2)cc1C | 0 | 0 | 0 | 0 | 0 | 0
Cc1ccc(C)n1-c1sc2c(c1C(=O)O)CCCC2 | 0 | 39 | 0 | 0 | 0 | 0
S=c1[nH]nc(-c2cc(-c3ccco3)[nH]n2)n1-c1ccccc1Cl | 0 | 36 | 0 | 0 | 0 | 0
O=C1CN(C(=O)COC(=O)CCC(=O)c2ccc(F)cc2)c2ccccc2N1 | 0 | 0 | 0 | 0 | - | 0
Cc1cc(=O)oc2cc(OC(=O)c3ccccc3)ccc12 | 0 | 0 | 0 | 0 | 0 | 0
CCC1CCCCN1C(=O)Cn1c(=O)n(CCCC(=O)NCc2ccco2)c(=O)c2sccc21 (stereo not given) | 0 | 0 | 0 | 0 | 0 | 0
Cc1ccc(/C=C2\SC(N3CCN(C(c4ccccc4)c4ccccc4)CC3)=NC2=O)o1 | 0 | 0 | 0 | 0 | 0 | 0
N#CC(C#N)=C1C=C2C=C(N3CCCCCC3)CCC2CC1 (stereo not given) | 0 | 0 | - | 0 | - | 47
CCC(=O)Oc1ccc(C(=O)Nc2ccc3c(c2)C(=O)N(C2CCCCC2)C3=O)cc1 | 0 | 0 | 0 | 39 | 0 | 0
CCNC(=O)CN(C1CCCCC1)S(=O)(=O)c1ccc(F)cc1 | 0 | 0 | 0 | 37 | 0 | 0
O=S(=O)(Nc1ccc(-c2ccc3nncn3n2)cc1)c1cccc(F)c1 | 0 | 0 | 0 | 0 | 0 | 0
CC(=O)c1cccc(NC(=O)N2C3CCCC2CC(NC(=O)C2CC2)C3)c1 (stereo not given) | 0 | 0 | 0 | 0 | 0 | 0
COc1ccc(C2C(C#N)=C(C)NC3=C2C(=O)CC(C)(C)C3)cc1 (stereo not given) | 0 | 102 | 0 | 0 | 0 | 0
